Experimental data from PMC10099425 (ACS Omega, 2023).

Tests used:
[1] = cited from earlier work
[2] = Diffusion and permeability studies; type: in vitro ADME; conditions: after 480 min, PBS pH 6.8, 37 °C, NAR 50 mg/mL in donor
[3] = Pharmacokinetic study after oral administration; type: in vivo, Wistar rats; conditions: male, Wistar, rat, plasma, 50 mg/kg
Outline: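 Male Wistar rats (220–250 g, 10–12 weeks) were fasted overnight with water ad libitum (n = 6/group). They were dosed orally with the compound as a 0.5% w/v Na-CMC suspension or DES formulation. Retro-orbital blood was drawn at 0, 0.5, 2, 4, 6, 8, 12 and 24 h. Plasma was precipitated with acetonitrile (1:3) and assayed by isocratic C18 HPLC-DAD at 283 nm. Parameters came from PK software; mean ± SD.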

amount of NAR diffused [2]: 30.78 ± 3.4 % w/v | AUC(0-t) [3]: 226 ± 4.2 ng·h/mL | Cmax [3]: 31.2 ± 2.3 ng/mL | MRT [3]: 6.46 ± 1.7 h | Tmax [3]: 4.1 ± 0.6 h | half-life [3]: 3.43 ± 1.1 h
Structure (SMILES): C[C@@H]1O[C@@H](O[C@H]2[C@H](Oc3cc(O)c4c(c3)O[C@H](c3ccc(O)cc3)CC4=O)O[C@H](CO)[C@@H](O)[C@@H]2O)[C@H](O)[C@H](O)[C@H]1O [NAR (pure), 4′,5,7-trihydroxyflavanone 7-rhamnoglucoside]
elimination half-life [1]: 3.64 ± 3.0 h
